Reference: ChEMBL document CHEMBL4177556, “Novel 5-HT7R antagonists, arylsulfonamide derivatives of (aryloxy)propyl piperidines: Add-on effect to the antidepressant activity of SSRI and DRI, and pro-cognitive profile” (Bioorg Med Chem, 2017)
Each block holds one molecule with its values, some of them ahead of it. The source made the active and inactive calls.

What was measured:
[1] = tested on: Rattus norvegicus; assay: Cognitive enhancement effect in Sprague-Dawley rat memory impairment model assessed as reversal of natural forgetting impairment at 1 mg/kg, ip administered 30 mins prior to test measured after 24 hrs by novel object recognition test; assay type: functional, organism-based
Procedure, shortened: (§1)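 Male Sprague–Dawley rats (about 250 g), handled and acclimatized. Habituated to an open field arena (25 lx) for 5 min, 24 h before testing. Two 3-min trials (T1, T2) separated by a 24 h inter-trial interval. Drug given i.p. 30 min before T1. Object exploration video-tracked; discrimination index = (EB−EA)/(EA+EB).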

[2] = tested on: Mus musculus; assay: Antidepressant-like activity in C57BL/6J mouse at 2.5 mg/kg measured during 6 mins session by tail suspension test; assay type: functional, organism-based
Procedure, shortened: (§2)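 Male C57BL/6J mice (22–26 g), 7–9 per group. Compound in distilled water, i.p. at 10 ml/kg, 60 min before test. Mice suspended by tail from a strain-gauge hook for 6 min. Struggling episodes, average event force and immobility (force below 0.20 N threshold) recorded automatically. One-way ANOVA with Bonferroni; mean ± SEM.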

[3] = tested on: Mus musculus; assay: Antidepressant-like activity in Swiss albino mouse assessed as decrease in immobility time at 10 mg/kg measured during last 4 mins of 6 mins test by forced swim test relative to control; assay type: functional; parameters: scale not given: the % may be the effect or the level left
Procedure, shortened: (§3)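 Porsolt swim test in male Swiss albino mice (22–26 g), 7–10 per dose, each used once, run 09:00–14:00 by a blinded observer. Drugs in distilled water, i.p. at 10 ml/kg: escitalopram 30 min before test, others 60 min. Immobility scored during the last 4 min of a 6 min swim at 23–25 °C. One-way ANOVA with Bonferroni vs vehicle.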

[4] = tested on: Mus musculus; assay: Antidepressant-like activity in Swiss albino mouse assessed as decrease in immobility time at 0.312 mg/kg cotreated with 1.25 mg/kg of bupropion measured during last 4 mins of 6 mins test by forced swim test; assay type: functional, organism-based
Procedure, shortened: (§4)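 Male Swiss albino mice, 7–10 per group. Test compound (i.p., 60 min pre-test) co-given with reboxetine or bupropion (60 min) or escitalopram (30 min), all in distilled water at 10 ml/kg. Placed in a water cylinder (10 cm water, 23–25 °C) for 6 min; immobility scored over the last 4 min by a blinded observer. Two-way ANOVA with Bonferroni.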

[5] = target: Adrenergic receptor alpha-1 (Homo sapiens) (UniProt P35348+P25100+P35368); assay: Binding affinity to alpha1-adrenergic receptor (unknown origin) at 1 uM relative to control; assay type: protein assay
Procedure, shortened: (§5)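 Transporter and α1-adrenergic binding run externally by Eurofins Cerep using their standard protocols. Reported as % inhibition of control specific binding.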

[6] = tested on: Mus musculus; assay: Antidepressant-like activity in C57BL/6J mouse assessed as increase in number of fight episodes at 0.625 to 1.25 mg/kg measured during 6 mins session by tail suspension test; assay type: functional, organism-based; procedure, shortened: as §2
[7] = species on record: Homo sapiens; assay: Selectivity ratio of Ki for human 5-HT1A receptor to Ki for human 5-HT7b receptor
[8] = target: T1, 5-hydroxytryptamine receptor 7 (Homo sapiens, UniProt P34969); assay: Displacement of [3H]-5-CT from human 5-HT7b receptor expressed in HEK293 cells after 1 hr by microbeta counting analysis; assay type: cell-based
Procedure, shortened: (§6)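 Membranes from stably transfected HEK293 or CHO-K1 cells, homogenized, centrifuged twice at 35,000g, with 15 min at 37 °C in between. Receptor-specific Tris-HCl buffers with MgCl2, plus EDTA, pargyline or ascorbate as applicable. Incubated 1 h at 37 °C (5-HT1A at room temperature), filtered, and bound radioactivity counted.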

[9] = target: 5-hydroxytryptamine receptor 2A (Homo sapiens, UniProt P28223); assay: Displacement of [3H]-Ketanserin from human 5-HT2A receptor expressed in HEK293 or CHO-K1 cells after 1 hr by microbeta counting analysis; assay type: cell-based; procedure, shortened: as §6
[10] = tested on: Mus musculus; assay: Antidepressant-like activity in C57BL/6J mouse assessed as decrease in immobility time at 1.25 mg/kg measured during 6 mins session by tail suspension test; assay type: functional, organism-based; procedure, shortened: as §2
[11] = target: D(2) dopamine receptor (Homo sapiens, UniProt P14416); assay: Displacement of [3H]-Raclopride from human dopamine D2L receptor expressed in HEK293 or CHO-K1 cells after 1 hr by microbeta counting analysis; assay type: cell-based; procedure, shortened: as §6
[12] = target: Sodium-dependent dopamine transporter (Homo sapiens) (UniProt Q01959); assay: Displacement of [3H]BTCP from recombinant human DAT at 1 uM after 120 mins by scintillation counting analysis relative to control; procedure, shortened: as §5
[13] = tested on: Rattus norvegicus; assay: Cognitive enhancement effect in Sprague-Dawley rat memory impairment model assessed as reversal of natural forgetting impairment administered ip 30 mins prior to test measured after 24 hrs by novel object recognition test; assay type: functional, organism-based; procedure, shortened: as §1
[14] = tested on: Mus musculus; assay: Antidepressant-like activity in C57BL/6J mouse assessed as decrease in immobility time at 2.5 mg/kg measured during 6 mins session by tail suspension test; assay type: functional, organism-based; procedure, shortened: as §2
[15] = target: Sodium-dependent serotonin transporter (Homo sapiens) (UniProt P31645); assay: Displacement of [3H]imipramine from recombinant human SERT at 1 uM after 60 mins by scintillation counting analysis relative to control; procedure, shortened: as §5
[16] = tested on: Mus musculus; assay: Toxicity in mouse assessed as effect on spontaneous locomotory activity at 0.312 to 2.5 mg/kg, ip administered 60 mins prior to testing measured for 6 mins; assay type: organism-based; details: in vivo, 0.1 h
Procedure, shortened: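 Swiss albino or C57BL/6J mice habituated 30 min in activity cages. Ambulation counted from 2–6 min (matching the swim test) or over 6 min (matching the tail suspension test) with an infrared multi-channel activity monitor. Dosing i.p. as for the behavioral tests.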

[17] = tested on: Mus musculus; assay: Antidepressant-like activity in Swiss albino mouse assessed as decrease in immobility time at 0.312 mg/kg cotreated with 0.625 mg/kg of escitalopram measured during last 4 mins of 6 mins test by forced swim test relative to control; assay type: functional; parameters: scale not given: the % may be the effect or the level left; procedure, shortened: as §4
[18] = target: T2, 5-hydroxytryptamine receptor 1A (Homo sapiens, UniProt P08908); assay: Displacement of [3H]-8-OH-DPAT from human 5-HT1A receptor expressed in HEK293 or CHO-K1 cells after 1 hr by microbeta counting analysis; assay type: cell-based; procedure, shortened: as §6
T2 sequence (P08908 whole entry): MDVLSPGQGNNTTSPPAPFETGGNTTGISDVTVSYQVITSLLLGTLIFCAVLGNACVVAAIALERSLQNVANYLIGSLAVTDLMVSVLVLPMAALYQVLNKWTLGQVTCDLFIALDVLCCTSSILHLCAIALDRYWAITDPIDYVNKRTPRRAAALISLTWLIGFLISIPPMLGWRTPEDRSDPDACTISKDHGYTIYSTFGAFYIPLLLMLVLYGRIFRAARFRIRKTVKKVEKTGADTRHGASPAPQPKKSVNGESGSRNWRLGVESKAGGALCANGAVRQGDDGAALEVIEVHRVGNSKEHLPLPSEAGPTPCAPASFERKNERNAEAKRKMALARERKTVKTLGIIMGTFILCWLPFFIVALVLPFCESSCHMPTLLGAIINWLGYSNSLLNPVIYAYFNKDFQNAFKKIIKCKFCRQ

[19] = target: 5-hydroxytryptamine receptor 6 (Homo sapiens, UniProt P50406); assay: Displacement of [3H]-LSD from human 5-HT6 receptor expressed in HEK293 or CHO-K1 cells after 1 hr by microbeta counting analysis; assay type: cell-based; procedure, shortened: as §6
[20] = tested on: Mus musculus; assay: Antidepressant-like activity in C57BL/6J mouse assessed as increase in force of fights at 2.5 mg/kg measured during 6 mins session by tail suspension test; assay type: functional, organism-based; procedure, shortened: as §2
[21] = tested on: Mus musculus; assay: Antidepressant-like activity in Swiss albino mouse assessed as decrease in immobility time at 0.625 to 2.5 mg/kg measured during last 4 mins of 6 mins test by forced swim test relative to control; assay type: functional; parameters: scale not given: the % may be the effect or the level left; procedure, shortened: as §3
[22] = target: T1, 5-hydroxytryptamine receptor 7; assay: Antagonist activity at human 5-HT7b receptor expressed in HEK293 cells assessed as inhibition of 5-CT induced cAMP accumulation after 30 mins by LANCE based TR-FRET assay; assay type: functional, cell-based
Procedure, shortened: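 Stable 5-HT7 HEK293 cells in DMEM with 10% dialysed FBS and G418, harvested at 90% confluence, washed in warm PBS, and resuspended in HBSS/5 mM HEPES/0.5 mM IBMX/0.1% BSA. Compound incubated with cells for 30 min at room temperature against 5-CT (10 nM). Cells lysed with Eu-cAMP/ULight-anti-cAMP for 1 h at room temperature, then LANCE cAMP read-out. Triplicate at 8 concentrations.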

[23] = target: Sodium-dependent noradrenaline transporter (Homo sapiens) (UniProt P23975); assay: Displacement of [3H]nisoxetine from recombinant human NET at 1 uM after 120 mins by scintillation counting analysis relative to control; procedure, shortened: as §5
Chain of Sodium-dependent noradrenaline transporter (Homo sapiens) (P23975 whole entry): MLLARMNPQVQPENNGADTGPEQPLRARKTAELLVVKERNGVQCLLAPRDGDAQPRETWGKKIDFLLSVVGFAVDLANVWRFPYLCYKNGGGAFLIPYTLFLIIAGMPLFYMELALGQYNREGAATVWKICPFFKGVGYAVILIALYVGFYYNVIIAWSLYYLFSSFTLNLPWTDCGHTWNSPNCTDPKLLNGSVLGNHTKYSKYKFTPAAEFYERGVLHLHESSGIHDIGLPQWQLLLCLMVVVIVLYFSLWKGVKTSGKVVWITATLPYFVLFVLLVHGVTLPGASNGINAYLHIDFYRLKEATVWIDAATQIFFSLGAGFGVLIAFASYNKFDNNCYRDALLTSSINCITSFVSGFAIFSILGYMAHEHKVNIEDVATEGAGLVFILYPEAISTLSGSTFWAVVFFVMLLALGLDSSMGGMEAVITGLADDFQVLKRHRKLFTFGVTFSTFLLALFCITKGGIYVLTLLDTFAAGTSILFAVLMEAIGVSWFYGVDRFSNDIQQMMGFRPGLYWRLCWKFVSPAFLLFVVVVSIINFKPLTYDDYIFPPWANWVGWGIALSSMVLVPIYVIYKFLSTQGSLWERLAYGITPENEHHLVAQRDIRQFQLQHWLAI

T1 sequence (P34969 whole entry): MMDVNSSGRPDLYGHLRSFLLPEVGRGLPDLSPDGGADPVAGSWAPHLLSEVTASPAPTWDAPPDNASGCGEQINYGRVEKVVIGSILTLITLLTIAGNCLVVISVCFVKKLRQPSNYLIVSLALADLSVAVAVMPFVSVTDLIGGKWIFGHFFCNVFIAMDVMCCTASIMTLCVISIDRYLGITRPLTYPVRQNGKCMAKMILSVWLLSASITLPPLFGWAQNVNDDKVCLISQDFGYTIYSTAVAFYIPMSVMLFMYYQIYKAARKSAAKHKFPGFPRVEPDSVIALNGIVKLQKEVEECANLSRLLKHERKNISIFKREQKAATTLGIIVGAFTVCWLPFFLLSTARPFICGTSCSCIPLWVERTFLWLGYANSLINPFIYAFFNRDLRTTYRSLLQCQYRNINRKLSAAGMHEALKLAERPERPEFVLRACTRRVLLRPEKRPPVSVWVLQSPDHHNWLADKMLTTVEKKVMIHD
Chain of Sodium-dependent serotonin transporter (Homo sapiens) (P31645 whole entry, looked up): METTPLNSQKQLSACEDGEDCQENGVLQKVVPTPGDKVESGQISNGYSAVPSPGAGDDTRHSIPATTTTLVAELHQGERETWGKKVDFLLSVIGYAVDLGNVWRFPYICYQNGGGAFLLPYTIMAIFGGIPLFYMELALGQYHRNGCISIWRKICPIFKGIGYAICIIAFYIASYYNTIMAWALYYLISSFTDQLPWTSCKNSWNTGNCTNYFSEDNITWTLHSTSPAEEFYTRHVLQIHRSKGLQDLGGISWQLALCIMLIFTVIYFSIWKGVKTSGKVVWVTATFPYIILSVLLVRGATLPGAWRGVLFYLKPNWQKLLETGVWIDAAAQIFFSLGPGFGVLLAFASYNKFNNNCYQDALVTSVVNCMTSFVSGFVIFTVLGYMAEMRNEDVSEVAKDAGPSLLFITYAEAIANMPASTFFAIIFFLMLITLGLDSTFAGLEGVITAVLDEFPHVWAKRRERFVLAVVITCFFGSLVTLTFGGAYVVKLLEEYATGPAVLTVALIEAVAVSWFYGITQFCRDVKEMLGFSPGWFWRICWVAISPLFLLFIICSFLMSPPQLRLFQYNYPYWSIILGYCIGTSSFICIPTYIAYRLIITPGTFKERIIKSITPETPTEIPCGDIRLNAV
Chain of 5-hydroxytryptamine receptor 6 (P50406 whole entry): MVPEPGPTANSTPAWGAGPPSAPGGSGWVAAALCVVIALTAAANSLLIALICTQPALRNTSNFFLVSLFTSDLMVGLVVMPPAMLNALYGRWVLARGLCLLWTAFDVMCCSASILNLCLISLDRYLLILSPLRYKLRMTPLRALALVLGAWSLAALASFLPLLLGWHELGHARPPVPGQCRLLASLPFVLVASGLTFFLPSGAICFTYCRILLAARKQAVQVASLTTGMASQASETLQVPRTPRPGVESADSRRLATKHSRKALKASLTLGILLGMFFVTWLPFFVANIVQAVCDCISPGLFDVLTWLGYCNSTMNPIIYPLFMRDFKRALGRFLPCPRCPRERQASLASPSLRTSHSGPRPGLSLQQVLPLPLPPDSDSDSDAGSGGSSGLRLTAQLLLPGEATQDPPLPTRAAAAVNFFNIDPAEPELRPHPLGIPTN
Chain of D(2) dopamine receptor (P14416 whole entry): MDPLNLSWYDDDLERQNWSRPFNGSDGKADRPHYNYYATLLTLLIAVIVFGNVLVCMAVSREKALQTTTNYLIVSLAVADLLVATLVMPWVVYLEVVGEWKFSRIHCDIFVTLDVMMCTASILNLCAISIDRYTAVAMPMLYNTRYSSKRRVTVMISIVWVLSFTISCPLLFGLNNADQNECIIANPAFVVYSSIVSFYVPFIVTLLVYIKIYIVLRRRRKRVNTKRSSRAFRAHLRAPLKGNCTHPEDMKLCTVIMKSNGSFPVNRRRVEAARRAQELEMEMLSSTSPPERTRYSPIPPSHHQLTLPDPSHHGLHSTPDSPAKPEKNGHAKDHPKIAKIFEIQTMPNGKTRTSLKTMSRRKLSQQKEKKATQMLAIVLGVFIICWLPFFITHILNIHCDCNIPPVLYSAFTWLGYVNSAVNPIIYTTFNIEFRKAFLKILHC
Chain of 5-hydroxytryptamine receptor 2A (P28223 whole entry): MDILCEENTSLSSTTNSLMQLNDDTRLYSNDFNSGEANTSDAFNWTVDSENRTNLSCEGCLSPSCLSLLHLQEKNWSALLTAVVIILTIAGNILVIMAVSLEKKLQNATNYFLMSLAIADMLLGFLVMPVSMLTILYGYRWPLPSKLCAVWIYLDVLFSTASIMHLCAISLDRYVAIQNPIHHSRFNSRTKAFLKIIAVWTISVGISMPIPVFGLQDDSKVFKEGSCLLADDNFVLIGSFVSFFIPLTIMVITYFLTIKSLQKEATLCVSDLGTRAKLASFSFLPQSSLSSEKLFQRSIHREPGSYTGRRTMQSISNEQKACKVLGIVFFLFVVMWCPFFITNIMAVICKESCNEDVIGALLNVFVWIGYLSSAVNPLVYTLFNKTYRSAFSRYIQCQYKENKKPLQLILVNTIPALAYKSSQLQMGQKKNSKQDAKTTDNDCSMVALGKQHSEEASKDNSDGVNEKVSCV
Chain of Sodium-dependent dopamine transporter (Homo sapiens) (Q01959 whole entry): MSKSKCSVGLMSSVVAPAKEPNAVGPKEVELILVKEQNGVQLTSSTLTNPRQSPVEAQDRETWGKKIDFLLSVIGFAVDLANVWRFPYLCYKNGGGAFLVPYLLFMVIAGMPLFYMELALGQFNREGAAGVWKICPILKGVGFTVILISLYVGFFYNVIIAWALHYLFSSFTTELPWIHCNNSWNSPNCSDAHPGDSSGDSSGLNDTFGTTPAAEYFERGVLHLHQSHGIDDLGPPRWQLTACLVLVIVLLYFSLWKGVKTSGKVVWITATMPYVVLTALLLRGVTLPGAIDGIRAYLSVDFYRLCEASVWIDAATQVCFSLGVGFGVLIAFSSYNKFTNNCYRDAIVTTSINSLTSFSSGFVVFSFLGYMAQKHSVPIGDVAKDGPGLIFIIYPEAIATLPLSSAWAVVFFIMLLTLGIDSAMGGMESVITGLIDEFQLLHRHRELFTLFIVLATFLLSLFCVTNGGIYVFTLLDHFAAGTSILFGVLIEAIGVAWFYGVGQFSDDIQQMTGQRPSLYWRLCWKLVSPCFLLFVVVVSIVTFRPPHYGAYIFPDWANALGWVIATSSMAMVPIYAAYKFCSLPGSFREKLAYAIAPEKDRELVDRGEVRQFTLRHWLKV

SMILES: CC1CCN(CC[C@H]2CCCN2S(=O)(=O)c2cccc(O)c2)CC1
- Activity [1]: Active
- Activity [2]: Active
- Activity [3]: 31%

SMILES: CC(C)c1ccccc1OCC(O)CN1CCC(NS(=O)(=O)c2cccc(F)c2)CC1 (stereo not drawn)
- Ratio Ki [7]: 4
- Ki [8]: 0.213 µM
- Ki [18]: 0.742 µM

SMILES: O=S(=O)(NC1CCN(CCCOc2ccccc2-c2ccccc2)CC1)c1ccc(F)cc1
- Ratio Ki [7]: 32
- Ki [8]: 0.058 µM
- Ki [18]: 1.84 µM

SMILES: CC(C)c1ccccc1OCC(C)N1CCC(NS(=O)(=O)c2ccc(F)cc2)CC1 (stereo not drawn)
- Ratio Ki [7]: 16
- Ki [8]: 0.074 µM
- Ki [18]: 1.17 µM

The remaining molecules from weak to strong by Ki [8], led by results:

- Ratio Ki [7]: 9
- Ki [8]: 0.034 µM
- Ki [18]: 0.297 µM
SMILES: CC(COc1ccccc1-c1ccccc1)N1CCC(NS(=O)(=O)c2ccc(F)cc2)CC1 (stereo not drawn)

- Activity [5]: < 10%
- Ratio Ki [7]: 40
- Ki [8]: 0.033 µM
- Ki [9]: 2.11 µM
- Ki [11]: 0.343 µM
- Activity [12]: < 40%
- Activity [15]: < 40%
- Ki [18]: 1.33 µM
- Ki [19]: 0.295 µM
- Kb [22]: 0.025 µM
- Activity [23]: < 40%
SMILES: O=S(=O)(NC1CCN(CC(O)COc2ccccc2-c2ccccc2)CC1)c1cccc(Cl)c1 (stereo not drawn)
- Activity [4]: Active
- Activity [6]: Active
- Activity [10]: Active
- Activity [13]: Dose-dependent effect
- Activity [14]: Active
- Activity [16]: Non-Toxic
- Activity [17]: 25.4%
- Activity [20]: Active
- Activity [21]: 28 - 46%

- Ratio Ki [7]: 22
- Ki [8]: 0.032 µM
- Ki [18]: 0.696 µM
SMILES: CC(COc1ccccc1-c1ccccc1)N1CCC(NS(=O)(=O)c2cccc(Cl)c2)CC1 (stereo not drawn)
